Legend:
[1] = Stability in phosphate buffer assessed as half life at pH 7.7 by HPLC; format: physicochemical
Outline: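 Incubation at 37 °C in 0.066 M pH 7.7 isotonic phosphate buffer. Samples injected directly onto HPLC (acetonitrile:water 20:80 to 50:50, detection 290 nm). Half-life calculated from decline in substrate concentration; mean of at least 2 determinations ± SD.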

[2] = Stability in 80% human plasma assessed as half life by HPLC; format: ADME, cell-free
Outline: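 Plasma pooled from seven healthy donors, stored at −18 °C. Incubation at 37 °C in 80% plasma diluted with 0.066 M pH 7.4 isotonic phosphate buffer. Aliquots taken over time, diluted with acetonitrile, centrifuged, supernatant analysed by HPLC at 290 nm. t1/2 fitted from substrate loss; mean of at least 3 determinations ± SD.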

[3] = Octanol-phosphate buffer partition coefficient at pH 7.4 by HPLC; format: physicochemical
Outline: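 Octanol and pH 7.4 phosphate buffer, each pre-saturated with the other, at 25 °C. Compound dissolved in octanol, then shaken with buffer for 30 min to equilibrium. Each phase analysed separately by HPLC (acetonitrile:water 20:80 to 50:50, 290 nm). P taken as ratio of octanol to buffer peak areas. Mean of at least 3 determinations ± SD.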

SMILES	half-life [1]	half-life [2]	logD [3]
CC(=O)NCC(=O)N(C)/N=N/c1ccc(C#N)cc1	7.6 h	1.2 h	1.1
CCC(=O)N[C@@H](C)C(=O)N(C)/N=N/c1ccc(C#N)cc1	10.1 h	1.3 h	1.87
CCCC(=O)N[C@@H](C)C(=O)N(C)/N=N/c1ccc(C#N)cc1	9.1 h	1.1 h	2.28
C[C@H](NC(=O)c1ccccc1)C(=O)N(C)/N=N/c1ccc(C#N)cc1	9.2 h	1.6 h	3.04
CC(=O)N[C@@H](C)C(=O)N(C)/N=N/c1ccc(C(N)=O)cc1	18.4 h	7.6 h	0.69
CC(=O)N[C@H](C(=O)N(C)/N=N/c1ccc(C#N)cc1)C(C)C	84.3 h	5.7 h	2.18
CCOC(=O)c1ccc(/N=N/N(C)C(=O)[C@H](C)NC(C)=O)cc1	15.7 h	4.6 h	2.52
CC(=O)N[C@@H](Cc1ccccc1)C(=O)N(C)/N=N/c1ccc(C#N)cc1	13.9 h	2.4 h	2.76

The remaining lines, values ahead:

half-life [1]	half-life [2]	logD [3]	SMILES
25.5 h	5.7 h	2.8	CC(=O)N[C@@H](C)C(=O)N(C)/N=N/c1ccc(Br)cc1
46.5 h	15.1 h	2.45	CC(=O)N[C@@H](C)C(=O)N(C)/N=N/c1ccc(C)cc1
13.9 h	2.3 h	1.51	CC(=O)N[C@@H](C)C(=O)N(C)/N=N/c1ccc(C(C)=O)cc1
9.8 h	1 h	1.41	CC(=O)N[C@@H](C)C(=O)N(C)/N=N/c1ccc(C#N)cc1
